Test results: ChEMBL document CHEMBL1124339, “Conformationally restricted analogues of atriopeptin(103-125)amide” (J Med Chem, 1989)

Experiments:
Oryctolagus cuniculus [1] = species on record: Oryctolagus cuniculus; assay: Relative binding potency towards vasorelaxant binding site compared to AP(103-126)
Procedure, shortened: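 Varied unlabeled peptide concentrations; started by adding membranes; 30 min at 25 °C. Filtration with ice-cold buffer, then gamma counting. Nonspecific binding measured with 10^-6 M unlabeled reference peptide. Specific binding fitted by nonlinear least squares.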

[2] = test system: Atrial natriuretic peptide receptor 3 (Oryctolagus cuniculus); assay: Relative binding potency towards non-vasorelaxant binding site compared to AP(103-126)
Oryctolagus cuniculus [3] = species on record: Oryctolagus cuniculus; assay: Effective concentration in vasorelaxation assay; 0.05-0.3 uM; assay type: functional
Oryctolagus cuniculus [4] = species on record: Oryctolagus cuniculus; assay: Relative potency for vasorelaxant activity of the compound; assay type: functional
Oryctolagus cuniculus [5] = species on record: Oryctolagus cuniculus; assay: Effective concentration in vasorelaxant assay; 0.05-0.3 uM; assay type: functional

Relative potency (Oryctolagus cuniculus [1]) | Relative potency [2] | SMILES | EC50 (Oryctolagus cuniculus [3]) [µM] | EC50 (Oryctolagus cuniculus [4]) [µM] | EC50 (Oryctolagus cuniculus [5]) [µM]
0.91 | 0.91 | CC[C@H](C)[C@H]1NC(=O)[C@H](CCCN=C(N)N)NC(=O)[C@H](CC(=O)O)NC(=O)[C@@H]([C@@H](C)CC)NC(=O)[C@H](CCCN=C(N)N)NC(=O)[C@@H](CSCNC(C)=O)NC(=O)CNC(=O)[C@@H](Cc2ccccc2)NC(=O)[C@H](NC(=O)[C@H](CO)NC(=O)[C@@H](N)CO)CSSC[C@H](C(=O)N[C@@H](CC(N)=O)C(=O)N[C@@H](CO)C(=O)N[C@@H](Cc2ccccc2)C(=O)N[C@@H](CCCN=C(N)N)C(N)=O)NC(=O)CNC(=O)[C@@H](CC(C)C)NC(=O)CNC(=O)[C@@H](CSCNC(C)=O)NC(=O)[C@H](CCC(N)=O)NC(=O)[C@@H](C)NC(=O)CNC1=O |  |  | 
4.3 | 4.3 | CC[C@H](C)[C@@H]1NC(=O)[C@H](CCCN=C(N)N)NC(=O)[C@H](CC(=O)O)NC(=O)[C@H]([C@@H](C)CC)NC(=O)[C@H](CCCN=C(N)N)NC(=O)[C@@H](CSCNC(C)=O)NC(=O)CNC(=O)[C@H](Cc2ccccc2)NC(=O)[C@@H](NC(=O)[C@H](CO)NC(=O)[C@@H](N)CO)CSSC[C@@H](C(=O)N[C@@H](CC(N)=O)C(=O)N[C@@H](CO)C(=O)N[C@@H](Cc2ccccc2)C(=O)N[C@@H](CCCN=C(N)N)C(N)=O)NC(=O)CNC(=O)[C@H](CC(C)C)NC(=O)CNC(=O)[C@H](CO)NC(=O)[C@H](CCC(N)=O)NC(=O)[C@H](C)NC(=O)CNC1=O |  |  | 
0.15 | 0.15 | CC[C@H](C)[C@@H]1NC(=O)[C@H](CCCN=C(N)N)NC(=O)[C@H](CC(=O)O)NC(=O)[C@H]([C@@H](C)CC)NC(=O)[C@H](CCCN=C(N)N)NC(=O)[C@@H](CCSCNC(C)=O)NC(=O)CNC(=O)[C@H](Cc2ccccc2)NC(=O)[C@H](NC(=O)[C@H](CO)NC(=O)[C@@H](N)CO)CSSC[C@H](C(=O)N[C@@H](CC(N)=O)C(=O)N[C@@H](CO)C(=O)N[C@@H](Cc2ccccc2)C(=O)N[C@@H](CCCN=C(N)N)C(N)=O)NC(=O)CNC(=O)[C@H](CC(C)C)NC(=O)CNC(=O)[C@H](CSCNC(C)=O)NC(=O)[C@H](CCC(N)=O)NC(=O)[C@H](C)NC(=O)CNC1=O |  |  | 

Continued, compound first:

SMILES | Relative potency (Oryctolagus cuniculus [1]) | Relative potency [2] | EC50 (Oryctolagus cuniculus [3]) [µM] | EC50 (Oryctolagus cuniculus [4]) [µM] | EC50 (Oryctolagus cuniculus [5]) [µM]
CC[C@H](C)[C@@H]1NC(=O)[C@H](CCCN=C(N)N)NC(=O)[C@H](CC(=O)O)NC(=O)[C@H]([C@@H](C)CC)NC(=O)[C@H](CCCN=C(N)N)NC(=O)[C@@H](CCS)NC(=O)CNC(=O)[C@H](Cc2ccccc2)NC(=O)[C@@H](NC(=O)[C@H](CO)NC(=O)[C@@H](N)CO)CSSC[C@@H](C(=O)N[C@@H](CC(N)=O)C(=O)N[C@@H](CO)C(=O)N[C@@H](Cc2ccccc2)C(=O)N[C@@H](CCCN=C(N)N)C(N)=O)NC(=O)CNC(=O)[C@H](CC(C)C)NC(=O)CNC(=O)[C@@H](CCS)NC(=O)[C@H](CCC(N)=O)NC(=O)[C@H](C)NC(=O)CNC1=O | 0.071 | 2.8 |  |  | 
CC[C@H](C)[C@H](NC(=O)[C@H](CC/N=C(/N)NO)NC(=O)[C@H](CC(=O)O)NC(=O)[C@@H](NC(=O)[C@H](CCN=C(N)N)NC(=O)[C@H](CSCNC(C)=O)NC(=O)CNC(=O)[C@H](Cc1ccccc1)NC(=O)[C@H](CSCNC(C)=O)NC(=O)[C@H](CO)NC(=O)[C@@H](N)CO)[C@@H](C)CC)C(=O)NCC(=O)N[C@@H](C)C(=O)N[C@@H](CCC(N)=O)C(=O)C1SSC[C@@H](C(=O)N[C@@H](CC(N)=O)C(=O)CN[C@@H](CO)C(=O)N[C@@H](Cc2ccccc2)C(=O)N[C@@H](CCCN=C(N)N)C(N)=O)NC(=O)CNC(=O)[C@H](CC(C)C)NC(=O)CNC(=O)[C@H]1N (stereo in doubt; 9b) | 0.0053 | 2.2 |  |  | 
CC[C@H](C)[C@@H]1NC(=O)[C@H](CCCN=C(N)N)NC(=O)[C@H](CC(=O)O)NC(=O)[C@H]([C@@H](C)CC)NC(=O)[C@H](CCCN=C(N)N)NC(=O)CNC(=O)CNC(=O)[C@H](Cc2ccccc2)NC(=O)[C@@H](NC(=O)[C@H](CO)NC(=O)[C@@H](N)CO)CSSC[C@@H](C(=O)N[C@@H](CC(N)=O)C(=O)N[C@@H](CO)C(=O)N[C@@H](Cc2ccccc2)C(=O)N[C@@H](CCCN=C(N)N)C(=O)N[C@@H](Cc2ccc(O)cc2)C(=O)O)NC(=O)CNC(=O)[C@H](CC(C)C)NC(=O)CNC(=O)[C@H](CO)NC(=O)[C@H](CCC(N)=O)NC(=O)[C@H](C)NC(=O)CNC1=O |  |  | 0.05 | 0.0023 | 
CC[C@H](C)[C@@H]1NC(=O)[C@H](CCCN=C(N)N)NC(=O)[C@H](CC(=O)O)NC(=O)[C@H]([C@@H](C)CC)NC(=O)[C@H](CCCN=C(N)N)NC(=O)[C@@H](CSCNC(C)=O)NC(=O)CNC(=O)[C@H](Cc2ccccc2)NC(=O)[C@@H](NC(=O)[C@H](CO)NC(=O)[C@@H](N)CO)CSSC[C@@H](C(=O)NCC(=O)N[C@@H](CC(C)C)C(=O)NCC(=O)N[C@@H](CSCNC(C)=O)C(=O)N[C@@H](CC(N)=O)C(=O)N[C@@H](CO)C(=O)N[C@@H](Cc2ccccc2)C(=O)N[C@@H](CCCN=C(N)N)C(N)=O)NC(=O)[C@H](CCC(N)=O)NC(=O)[C@H](C)NC(=O)CNC1=O | 0.014 | 3.1 |  |  | 
CC[C@H](C)[C@@H]1NC(=O)[C@H](CCCN=C(N)N)NC(=O)[C@H](CC(=O)O)NC(=O)[C@H]([C@@H](C)CC)NC(=O)[C@H](CCCN=C(N)N)NC(=O)CNC(=O)CNC(=O)[C@H](Cc2ccccc2)NC(=O)[C@@H](NC(=O)[C@H](CO)NC(=O)[C@@H](N)CO)CSSC[C@@H](C(=O)N[C@@H](CC(N)=O)C(=O)N[C@@H](CO)C(=O)N[C@@H](Cc2ccccc2)C(=O)N[C@@H](CCCN=C(N)N)C(N)=O)NC(=O)CNC(=O)[C@H](CC(C)C)NC(=O)CNC(=O)[C@H](CO)NC(=O)[C@H](CCC(N)=O)NC(=O)[C@H](C)NC(=O)CNC1=O |  |  |  |  | 0.05
CC[C@H](C)[C@H]1NC(=O)[C@H](CCCN=C(N)N)NC(=O)[C@H](CC(=O)O)NC(=O)[C@@H]([C@@H](C)CC)NC(=O)[C@H](CCCN=C(N)N)NC(=O)CNC(=O)CNC(=O)[C@@H](Cc2ccccc2)NC(=O)[C@H](NC(=O)[C@H](CO)NC(=O)[C@@H](N)CO)CSSC[C@H](C(=O)N[C@@H](CC(N)=O)C(=O)N[C@@H](CO)C(=O)N[C@@H](Cc2ccccc2)C(=O)N[C@@H](CCCN=C(N)N)C(N)=O)NC(=O)CNC(=O)[C@@H](CC(C)C)NC(=O)CNC(=O)[C@@H](CO)NC(=O)[C@H](CCC(N)=O)NC(=O)[C@@H](C)NC(=O)CNC1=O | 3.2 | 3.2 |  |  | 
